Here are results for 19 compounds from ChEMBL document CHEMBL4118159, “Discovery of tetrahydroindazoles as a novel class of potent and in vivo efficacious gamma secretase modulators” (Bioorg Med Chem, 2018).

The test concerns the target Gamma-secretase. As to the kind of experiment: Modulation of gamma secretase in human H4 cells expressing human wild type APP assessed as inhibition of amyloid beta 42 production after 22 hrs by electrochemiluminescence assay. The class given is cell-based. The method in brief: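 H4 cells overexpressing human APPwt, 10,000/well, were exposed to compound 22 h at 37°C, 5% CO2. Supernatant was diluted with medium on an MSD anti-Aβ42 plate and detected with S-tag 6E10 (1:50, 1 h). Read-out was electrochemiluminescence.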

Regarding `CCn1ncc2c1CCC(Nc1nc3c(-c4cncc(C)c4)cccn3n1)C2` (centres undefined), the IC50 – broadly, the point on the concentration scale where inhibition reaches its midpoint – was determined as 200 nM.
In the case of `CCn1ncc2c1CC[C@@H](Nc1nc3c(-c4ccc(F)c(Cl)c4)cccn3n1)C2`, the 50% inhibitory concentration (IC50) came out at 9 nM.
With `Cc1cc(F)ccc1-c1cccn2nc(NC3CCc4c(cnn4C(C)C)C3)nc12` (centres undefined), the IC50 came to 430 nM.
With `CCn1ncc2c1CCC(Nc1nc3c(-c4cc(F)c(F)c(F)c4)cccn3n1)C2` (centres undefined), the IC50 was determined as 30 nM.
`CCn1ncc2c1CCC(Nc1nc3c(-c4ccc(C)nc4)cccn3n1)C2` (centres undefined): the IC50 came out at 670 nM.
As to `CCn1ncc2c1CCC(Nc1nc3c(-c4ccc(F)cc4C)cccn3n1)C2` (centres undefined), the IC50 was 70 nM.
On to `Cc1cc(F)ccc1-c1cccn2nc(Nc3ccc4c(cnn4C)c3)nc12`, for which the IC50 turned out to be 1200 nM.
In the case of `CCc1nnc2n1CCC(Nc1nc3c(-c4ccc(F)cc4C)cccn3n1)C2` (centres undefined), the IC50 amounted to 1390 nM.
Consider `CCn1ncc2c1CCC(Nc1nc3c(-c4cnccc4C)cccn3n1)C2` (centres undefined), for which the IC50 stood at 730 nM.
As to `CCn1ncc2c1CCC(Nc1nc3c(-c4cccnc4OC)cccn3n1)C2` (centres undefined), the IC50 was 500 nM.
To `CCn1ncc2c1CC[C@H](Nc1nc3c(-c4ccc(F)c(Cl)c4)cccn3n1)C2` belongs 194 nM; to `CCn1ncc2c1CCC(Nc1nc3c(-c4ccc(F)cc4)cccn3n1)C2` (centres undefined), 180 nM.
To `CCc1nnn2c1CCC(Nc1nc3c(-c4ccc(F)cc4C)cccn3n1)C2` (centres undefined) belongs 740 nM; to `CCn1ncc2c1CCC(Nc1nc3c(-c4cncc(OC)c4)cccn3n1)C2` (centres undefined), 200 nM; to `CCn1ncc2c1CCC(Nc1nc3c(-c4ccc(N(C)C)nc4)cccn3n1)C2` (centres undefined), 50 nM.
As to `CCn1ncc2c1CCC(Nc1nc3c(-c4cccnc4C)cccn3n1)C2` (centres undefined), the 50% inhibitory concentration (IC50) is 680 nM.
Consider `Cc1cc(F)ccc1-c1cccn2nc(NC3CCc4cnn(C)c4C3)nc12` (centres undefined), for which the IC50 was greater than 30000 nM.
For the compound `CCn1ncc2c1CCC(Nc1nc3c(-c4ccccc4C)cccn3n1)C2` (centres undefined), the IC50 was 160 nM.
For `CCn1ncc2c1CCC(Nc1nc3c(-c4ccc(F)c(Cl)c4)cccn3n1)C2` (centres undefined), the IC50 came out at 20 nM.
